# Measurements from PubChem BioAssay AID522 (The Scripps Research Institute Molecular Screening Center, 2006).
# Screen size: about 65,000 compounds; about 1,200 (1.8%) were called active.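 The calls were made as follows: active = activation above the mean activation of all tested compounds plus 3 SD (cut at about 50% in these data); inactive = the rest.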 What follows is part of a selection rich in actives, with near analogues and random picks from the rest.
# Biological target: Steroidogenic factor 1 (Homo sapiens) (UniProt Q13285)
# Experiment: SF-1 ligand-binding domain transactivation enhancers – cell-based, CHO-K1, Gal4-SF-1 LBD, luciferase luminescence, primary screen (AID 522)
# Details: CHO-K1 Gal4-SF-1 LBD luciferase reporter; at 10 µM; hits give high values; % increase over DMSO SF-1-specific signal
# Procedure, shortened: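 Assay system: CHO-K1 cells co-transfected with Gal4 DBD–human SF-1 LBD, 5xGal4 luciferase reporter; doses: 10 µM only; incubation: 20 h compound exposure at 37 °C after 1 h cell settling; signal: luciferase light emission; evaluation: percent activation versus DMSO; repeats: one test per compound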
# Steroidogenic factor 1 (Homo sapiens), sequence (Q13285 whole entry, looked up, the tested form may be a part): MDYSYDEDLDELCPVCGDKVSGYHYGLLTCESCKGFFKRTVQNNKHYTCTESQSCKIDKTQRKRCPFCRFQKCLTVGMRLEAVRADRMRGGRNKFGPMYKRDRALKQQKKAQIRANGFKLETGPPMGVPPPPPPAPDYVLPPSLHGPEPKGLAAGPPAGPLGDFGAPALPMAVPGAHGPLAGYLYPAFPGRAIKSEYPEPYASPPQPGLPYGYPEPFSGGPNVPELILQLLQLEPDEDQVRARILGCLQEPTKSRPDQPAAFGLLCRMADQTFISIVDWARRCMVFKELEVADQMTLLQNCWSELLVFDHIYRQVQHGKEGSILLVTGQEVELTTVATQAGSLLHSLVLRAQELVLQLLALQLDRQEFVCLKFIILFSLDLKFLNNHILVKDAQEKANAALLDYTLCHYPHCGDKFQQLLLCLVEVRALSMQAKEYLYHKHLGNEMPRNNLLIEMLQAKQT
row,SMILES,activation
1,O=C(Nc1ccc(Cl)cc1)c1ccsn1,73.5% (active)
2,Cc1ccc(Cc2nc(-c3cccc(C)c3)no2)cc1,53.9% (active)
3,CN(C)Cc1c(C#N)c2ccccc2n1C,-11.9% (inactive)
4,O=C(C1CCC(C(=O)N2CCCC2)CC1)N1CCCC1 (centres undefined),-2.5% (inactive)
5,CCCCOc1ccc(-c2ncc(C(=O)OCC)c(N)n2)cc1,49.8% (active)
6,CCC1=C/C(=C\c2ccc3c(c2)OCO3)C(=O)S1,0.1% (inactive)
7,CCOC(=O)c1nnn(CC(=O)Nc2cccc(F)c2)c1C(=O)OCC,2.1% (inactive)
8,CC(C)c1ccc(NC(=O)NC2CCCCC2)cc1,100% (active)
9,N#CC(=C1SC=CS1)c1nc(-c2ccccc2)cs1,80.9% (active)
10,CCN1C(=O)/C(=C2\SC(N3CCCCC3)=NC2=O)c2ccccc21,53.9% (active)
11,O=S(=O)(c1cccc(-c2nnc(SC(F)F)n2-c2ccccc2)c1)N1CCCCC1,4.3% (inactive)
12,CCOC(=O)N1CCN(C(=O)C2CCN(S(C)(=O)=O)CC2)CC1,10.2% (inactive)
13,O=C(CSc1nnc(-c2c[nH]c3ccccc23)n1-c1ccc(F)cc1)NCc1ccco1,15.7% (inactive)
14,CCOc1ccccc1NC(=O)Nc1cc(OC)ccc1OC,-10% (inactive)
15,Nc1ccc(-c2nnc(-c3ccc(-c4ccccc4)cc3)o2)cc1,55.2% (active)
16,c1ccc(CSc2nnc(-c3ccco3)c(-c3ccco3)n2)cc1,0.5% (inactive)
17,CC(=O)c1ccc(NC(=O)N[C@@H](Cc2ccccc2)C(=O)O)cc1,-21% (inactive)
18,COc1ccccc1N1CCN(C(=O)Cn2nnc(-c3cccs3)n2)CC1,5% (inactive)
19,COc1ccc(OC)c(N=Cc2c(O)[nH]c3ccccc23)c1,0.1% (inactive)
20,O=C(COC(=O)c1ccccc1C(=O)c1ccccc1)c1ccco1,-2.1% (inactive)
21,Cc1ccc(Cn2c(NC(=O)c3ccco3)nc3ccccc32)cc1,-1.8% (inactive)
22,CCOC(=O)CSc1nnc(CNC(=O)c2ccco2)n1-c1ccc(F)cc1,3.4% (inactive)
23,CCOc1cccc(NC(=O)C2CCCN(S(=O)(=O)c3ccc(OC)cc3)C2)c1 (centres undefined),0.1% (inactive)
24,COC(=O)c1ccc(Oc2nc(NC(C)C)nc(SC)n2)cc1,2.8% (inactive)
25,O=S(=O)(Nc1ccc2nc(-c3ccco3)[nH]c2c1)c1ccccc1,53.5% (active)
26,CCCCCNC(=O)Cc1ccc(OC)cc1,-9.8% (inactive)

row,SMILES,activation
1,Cc1ccc(C)c2[nH]c(=O)c(CCNC(=O)CC(C)C)cc12,-11.8% (inactive)
2,CCc1nc(Nc2ccc3nccnc3c2)c2oc3ccccc3c2n1,50.3% (active)
3,Cc1cc(C(F)(F)F)c(C#N)c(SCC(=O)NC2CC2)n1,-6.7% (inactive)
4,Cc1nnc(SCCCn2c(N3CCCCC3)nc3c2c(=O)[nH]c(=O)n3C)s1,-12.6% (inactive)
5,Cc1ccc(C2CC(=O)NC(SCC(=O)OCc3ccccc3)=C2C#N)o1 (centres undefined),-4.2% (inactive)
6,CCc1nnc(NC(=O)C2CCCN2S(=O)(=O)c2ccccc2)s1 (centres undefined),-4.2% (inactive)
7,C=C(C)CSc1nc(N)c2c3c(sc2n1)CCC3,51.5% (active)
8,COc1ccc(-n2nnc3c(=O)n(CC(=O)OCc4ccccc4)cnc32)cc1,9.3% (inactive)
9,CCc1nc(N2CCN(c3nc(C)cc(C)n3)CC2)c2oc3ccccc3c2n1,12% (inactive)
10,CCN(CC)C(=O)CCC(=O)Nc1ccc(C(=O)OC)cc1,-4.8% (inactive)
11,CCOC(=O)c1cc(NC(=O)c2cccnc2)cc(C(=O)OCC)c1,-4.7% (inactive)
12,COc1ccc(S(=O)(=O)N2CCN(C(=O)c3cccs3)CC2)cc1OC,-5.5% (inactive)
13,CC(C)C[C@H](NC(=O)Nc1cccc(C(F)(F)F)c1)C(=O)O,-1.1% (inactive)
14,O=C(CCC(=O)N1CCN(S(=O)(=O)c2ccccc2)CC1)NC1CCCc2ccccc21 (centres undefined),-3.9% (inactive)
15,CCOC(=O)c1cnc(SCC(=O)NCc2ccco2)nc1N,19.1% (inactive)
16,COc1ccc(NS(=O)(=O)c2ccc(NC(=O)C(C)(C(F)(F)F)C(F)(F)F)cc2)nn1,-13.6% (inactive)
17,O=C(O)C1CCCCC1C(=O)Nc1ccc(Cl)cc1 (centres undefined),-2.8% (inactive)
18,O=C(O)Cc1ccc(NC(=O)c2cccs2)cc1,-7.4% (inactive)
19,COc1ccc(CNC(=O)c2c(C)cc(=O)oc2C)cc1OC,7.4% (inactive)
20,Cn1c(=NC(=O)c2ccco2)sc2cccc(F)c21,91.8% (active)
21,CCOc1cccc(C(=O)Nc2cccnc2)c1,6.8% (inactive)
22,Cc1cccc(NC(=O)c2ccccc2NC(=O)C(C)(C)C)n1,-22.9% (inactive)
23,CCN(C(=O)CSc1ncn[nH]1)c1cccc2ccccc12,16.4% (inactive)
24,O=C1CCC(C(=O)Nc2ccc(OC(F)F)cc2)N1 (centres undefined),-10.9% (inactive)
25,CCCCOc1ccc(-c2nnc(-c3ccco3)o2)cc1,23.6% (inactive)
26,Cn1c(CC(=O)Nc2ccccc2)nnc1SCC(=O)c1ccccc1,4.4% (inactive)

row,SMILES,activation
1,COc1ccccc1OCCC(=O)OCC(=O)NC(=O)NC(C)(C)C,8.8% (inactive)
2,Cc1cc(NC(=O)COc2ccc(Cl)cc2Cl)n(CCC#N)n1,28.2% (inactive)
3,CNC(=O)c1ccc2nc(NC(C)=O)sc2c1,6.1% (inactive)
4,COC(=O)c1sccc1NC(=O)c1csc2c1CCCC2,-11.7% (inactive)
5,Cc1cc(C)nc(NC(=O)Nc2ccccc2C(F)(F)F)n1,14.8% (inactive)
6,COC(=O)c1ccc(NC(=O)c2ccco2)cc1,85.3% (active)
7,CCOC(=O)c1ccc(-n2c(C)nc3c(cnn3-c3ccccc3C)c2=O)cc1,17.1% (inactive)
8,O=C(Nc1ccc(Cl)cn1)c1cnn2cccnc12,63.8% (active)
9,CCOc1ccc2cc(C#N)c(SCC(=O)OC)nc2c1,26.5% (inactive)
10,Fc1ccc2nc(Nc3nc4c(s3)CCCC4)sc2c1,90% (active)
11,CSC1=NCCN1C(=O)c1ccc(S(=O)(=O)N2CCOCC2)cc1,-27.8% (inactive)
12,O=C(Oc1cccnc1)c1cc2ccccc2oc1=O,-8.6% (inactive)
13,CCc1nnc(NC(=O)CSc2nnc(Cc3ccccc3)n2-c2ccc(OC)cc2)s1,-17.5% (inactive)
14,O=C(Nc1cccc(-c2nnc(-c3ccccc3)o2)c1)C1CCCO1 (centres undefined),65.8% (active)
15,O=C1C(=O)N(CCN2CCOCC2)C(c2ccccn2)/C1=C(/O)c1ccc(Cl)cc1 (centres undefined),-1.6% (inactive)
16,Cn1c2c(c(=O)n(C)c1=O)C(c1ccc(O)cc1)Nc1ccccc1O2 (centres undefined),-0.7% (inactive)
17,Cc1ccsc1-c1nc(CSCC(=O)NCCN2CCCC2)c(C)o1,3.6% (inactive)
18,Cc1cccc(C)c1NC(=O)N1CC=C(n2c(=O)[nH]c3ccccc32)CC1,-7.6% (inactive)
19,COc1ccc(CCNC(=O)CSc2nc(C)nc3c2oc2ccccc23)cc1OC,27.4% (inactive)
20,Cc1cccc(-n2c(N)c(C(=O)N3CCN(C)CC3)sc2=S)c1,3.5% (inactive)
21,c1ccc(-c2nnc3n2NC(c2ccc4c(c2)OCO4)S3)cc1 (centres undefined),-14.9% (inactive)
22,O=C(NCc1ccccc1)C1C(=O)N(Cc2ccccc2)C(=O)C1C1(O)CCCC1 (centres undefined),-4.5% (inactive)
23,Cc1nc2c(c(=O)n1Cc1ccco1)c1nc3ccccc3nc1n2Cc1ccccc1,-2.3% (inactive)
24,COc1ccc(NC(=O)c2ccc(OC)cc2)cc1,30.5% (inactive)
25,Cc1nc2nc(SCC(=O)NCc3ccco3)nn2c(C)c1Cc1ccccc1,5.7% (inactive)
26,Cc1ccc(C(=O)Nc2nnc(-c3ccncc3)s2)o1,21.8% (inactive)

row,SMILES,activation
1,COc1cc(-c2nc(S(=O)(=O)c3ccc(Cl)cc3)c(N(C)C)o2)cc(OC)c1OC,-17.6% (inactive)
2,O=c1cc(Cn2nnc(-c3ccc(Cl)cc3)n2)nc2sccn12,-5.8% (inactive)
3,COc1cc(OC)c(C(=O)Nc2ccc(N(C)C)cc2)cc1OC,51.4% (active)
4,CC(=O)Nc1ccn(Cc2c(F)cccc2Cl)n1,42.1% (inactive)
5,CC1Cn2c(nnc2-c2cccs2)S1 (centres undefined),-15.2% (inactive)
6,CC(=O)Cc1nsc(NC(=O)c2csc3c2CCCC3)n1,18% (inactive)
7,Cn1nnc(NC(=O)CSc2ncn[nH]2)n1,4.4% (inactive)
8,COc1ccc(-c2noc(-c3cccc(OC)c3OC)n2)cc1OC,100% (active)
9,N#Cc1nc(COc2ccc(-c3ccccc3)cc2)oc1NCc1cccnc1,-9.1% (inactive)
10,CC(C)NS(=O)(=O)c1ccc(NC(=O)c2cccnc2)cc1,33.9% (inactive)
11,CCc1nnc(NC(=O)CSc2nnc(COc3ccc(C#N)cc3)n2-c2ccccc2)s1,0.6% (inactive)
12,O=S(=O)(NCC1CCCO1)c1ccc2ccccc2c1 (centres undefined),-16.7% (inactive)
13,O=C1CC(N2CCN(C(c3ccccc3)c3ccccc3)CC2)C(=O)N1 (centres undefined),-23% (inactive)
14,Nc1ncc(-c2cc3ccccc3oc2=O)s1,79.3% (active)
15,Clc1ccc(Cc2nn3c(-c4ccncc4)nnc3s2)cc1,15.3% (inactive)
16,O=C(Nc1ccccc1C(F)(F)F)c1cc(-c2ccc(O)cc2)on1,64.4% (active)
17,CCC(=O)Oc1cccc(C(=O)Nc2ccc(-c3nnc(-c4ccco4)o3)cc2)c1,79.8% (active)
18,Cc1ccc(-c2noc(CCC(N)=O)n2)cc1,9.8% (inactive)
19,CC(=O)OC(C(=O)NC1CCCCC1)c1ccccc1 (centres undefined),-11.8% (inactive)
20,O=C(CSc1nnc2ccccn12)c1ccccc1,55.3% (active)
21,COc1ccc(-n2ncc3c(N4CCCc5ccccc54)ncnc32)cc1,33.2% (inactive)
22,COC(=O)C(NC(C)=O)(Nc1nc2c(s1)CCCC2)C(F)(F)F (centres undefined),-0.1% (inactive)
23,Cc1nnc(Sc2nc3c(c(=O)[nH]c(=O)n3C)n2Cc2ccccc2)s1,-15% (inactive)
24,CCCc1[nH]nc2c1C(c1c(C)nn(-c3ccccc3)c1Cl)C(C#N)=C(N)O2 (centres undefined),6.3% (inactive)
25,COc1ccc(OCC(=O)N2CCN(C(=O)COc3ccccc3)CC2)cc1,-5.8% (inactive)
26,CCN1C(=O)c2cccc3c(N)ccc1c23,15.3% (inactive)
